# Test results: ChEMBL document CHEMBL1145184, “Synthesis, X-ray crystal structure study, and cytostatic and antiviral evaluation of the novel cycloalkyl-N-aryl-hydroxamic acids” (J Med Chem, 2005)
# Experiments:
# MOLT-4 = assay: Inhibitory concentration of the compound was determined against Molt 4/C8 cell line; format: functional, cell-based; conditions: Homo sapiens
# HeLa [1] = assay: Inhibitory concentration of the compound was determined against HeLa cell line; format: functional, cell-based; conditions: Homo sapiens
# CCRF-CEM [2] = assay: Inhibitory concentration of the compound was determined againstCEM cell line; format: functional, cell-based; conditions: Homo sapiens
# MCF7 = assay: Inhibitory concentration of the compound was determined against MCF-7 cell line; format: functional, cell-based; conditions: Homo sapiens
# HEp-2 = assay: Inhibitory concentration of the compound was determined against Hep2 cell line; format: functional, cell-based; conditions: Homo sapiens
# Cytomegalovirus [3] = assay: Effective concentration against Davis strain of CMV virus expressed in HEL cells; format: functional, organism-based; conditions: Human betaherpesvirus 5, HEL
# Summary of the method: (§1)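 Human embryonic lung (HEL) cell cultures infected with cytomegalovirus at 100 plaque forming units. EC50 is the concentration that cuts plaque formation by 50%, given in µg/mL.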
# SW-620 = assay: Inhibitory concentration of the compound was determined against SW6 20 cell line; format: functional, cell-based; conditions: Homo sapiens
# [4] = Inhibitory concentration of the compound was determined against W138 cell line; format: functional, cell-based, Homo sapiens
# Summary of the method: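 Cytostatic test on human normal fibroblasts, run in the same panel as the malignant tumour lines L1210, Molt4/C8, CEM, SW620, Hep2, MiaPaCa2, MCF7 and HeLa. The value is reported as an IC50.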
# Cell line [5] = assay: Cytotoxic concentration required to reduce cell growth by 50%; format: functional; conditions: Homo sapiens
# Summary of the method: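 Growth of HEL cells was measured. CC50 is the concentration that reduces cell growth by 50%, given in µg/mL.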
# L1210 [6] = assay: Inhibitory concentration of the compound was determined against L1210 cell line; format: functional, cell-based; conditions: Mus musculus
# MIA PaCa-2 = assay: Inhibitory concentration of the compound was determined against MiaPaCa2 cell line; format: functional, cell-based; conditions: Homo sapiens
# Cell line [7] = assay: Minimum cytotoxic concentration that causes a microscopically detectable alteration of cell morphology; format: functional; conditions: Homo sapiens
# Cytomegalovirus [8] = assay: Effective concentration against AD-169 strain of CMV virus expressed in HEL cells; format: functional, organism-based; conditions: Human betaherpesvirus 5, HEL; summary of the method: as §1
# CCRF-CEM [9] = assay: Inhibitory concentration was determined against CEM cell line; format: functional, cell-based; conditions: Homo sapiens
# HeLa [10] = assay: Inhibitory concentration of the compound was determined againstHeLa cell line; format: functional, cell-based; conditions: Homo sapiens
# CCRF-CEM [11] = assay: Inhibitory concentration ofthecompound was determined against CEM cell line; format: functional, cell-based; conditions: Homo sapiens
# L1210 [12] = assay: Inhibitory concentration against L1210 cell line; format: functional, cell-based; conditions: Mus musculus
SMILES,IC50 (MOLT-4),IC50 (HeLa [1]),IC50 (CCRF-CEM [2]),IC50 (MCF7),IC50 (HEp-2),EC50 (Cytomegalovirus [3]),IC50 (SW-620),IC50 [4],CC50 (Cell line [5]),IC50 (L1210 [6]),IC50 (MIA PaCa-2),MCC (Cell line [7]),EC50 (Cytomegalovirus [8]),IC50 (CCRF-CEM [9]),IC50 (HeLa [10]),IC50 (CCRF-CEM [11]),IC50 (L1210 [12])
O=C(CC1CCCCC1)N(O)c1ccccc1,41 µM,30 µM,40 µM,> 100 µM,> 100 µM,8 µg/mL,20 µM,70 µM,> 200 µg/mL,27 µM,40 µM,100 µg/mL,8 µg/mL,,,,
O=C(N(O)c1ccc(Cl)cc1)C12CC3CC(CC(C3)C1)C2,≥ 500 µM,> 100 µM,> 500 µM,> 100 µM,> 100 µM,7 µg/mL,> 100 µM,> 100 µM,> 50 µg/mL,290 µM,> 100 µM,100 µg/mL,13 µg/mL,,,,
O=C(CCC1CCCC1)N(O)c1ccc(Cl)cc1,28 µM,,,10 µM,20 µM,8 µg/mL,10 µM,10 µM,20 µg/mL,38 µM,7 µM,100 µg/mL,10 µg/mL,37 µM,30 µM,,
O=C(C1CCCCC1)N(O)c1ccc(Cl)cc1,19 µM,,,80 µM,40 µM,8.9 µg/mL,10 µM,100 µM,28 µg/mL,16 µM,20 µM,≥ 20 µg/mL,7.3 µg/mL,,30 µM,17 µM,
O=C(CC1CCCCC1)N(O)c1ccc(Cl)cc1,33 µM,,16 µM,10 µM,9 µM,6.2 µg/mL,9 µM,50 µM,129 µg/mL,26 µM,8 µM,50 µg/mL,7.3 µg/mL,,30 µM,,
O=C(CCC1CCCCC1)N(O)c1ccc(Cl)cc1,24 µM,,36 µM,20 µM,30 µM,0.8 µg/mL,20 µM,30 µM,4.7 µg/mL,21 µM,10 µM,≥ 4 µg/mL,1.5 µg/mL,,30 µM,,
O=C(C1CC1)N(O)c1ccc(Cl)cc1,24 µM,,25 µM,> 100 µM,> 100 µM,> 20 µg/mL,60 µM,> 100 µM,37 µg/mL,,> 100 µM,100 µg/mL,> 20 µg/mL,,> 80 µM,,22 µM
Nc1ccn(C[C@@H](CO)OCP(=O)(O)O)c(=O)n1.O.O [CIDOFOVIR],,,,,,0.29 µg/mL,,,24 µg/mL,,,≥ 400 µg/mL,0.18 µg/mL,,,,
Nc1nc2c(ncn2COC(CO)CO)c(=O)[nH]1 [GANCICLOVIR],,,,,,0.37 µg/mL,,,,,,≥ 400 µg/mL,0.37 µg/mL,,,,
